Experimental data: ChEMBL document CHEMBL1132231, “New generation dopaminergic agents. 6. Structure-activity relationship studies of a series of 4-(aminoethoxy)indole and 4-(aminoethoxy)indolone derivatives based on the newly discovered 3-hydroxyphenoxyethylamine D2 template” (J Med Chem, 1999)

Legend:
[1] = molecular target: T1, Adrenergic receptor alpha-1 (Rattus norvegicus, UniProt P15823+P23944+P43140); assay: In vitro binding affinity towards alpha-1 adrenergic receptor by the displacement of [3H]prazosin radioligand in rat cortical homogenates
T1 sequence (P15823 whole entry): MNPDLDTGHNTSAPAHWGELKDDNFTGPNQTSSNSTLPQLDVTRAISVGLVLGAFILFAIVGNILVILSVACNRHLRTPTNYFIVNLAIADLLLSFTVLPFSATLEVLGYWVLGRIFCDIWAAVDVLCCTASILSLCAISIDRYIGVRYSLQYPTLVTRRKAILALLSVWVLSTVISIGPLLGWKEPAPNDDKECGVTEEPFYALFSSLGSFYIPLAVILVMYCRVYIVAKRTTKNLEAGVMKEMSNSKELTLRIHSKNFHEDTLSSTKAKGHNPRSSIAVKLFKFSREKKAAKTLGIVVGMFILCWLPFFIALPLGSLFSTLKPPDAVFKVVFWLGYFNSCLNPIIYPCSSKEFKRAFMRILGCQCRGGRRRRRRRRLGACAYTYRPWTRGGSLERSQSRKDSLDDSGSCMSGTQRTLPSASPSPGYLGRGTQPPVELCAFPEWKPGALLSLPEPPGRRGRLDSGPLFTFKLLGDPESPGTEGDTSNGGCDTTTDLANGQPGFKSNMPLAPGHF
T1 sequence (P23944 whole entry): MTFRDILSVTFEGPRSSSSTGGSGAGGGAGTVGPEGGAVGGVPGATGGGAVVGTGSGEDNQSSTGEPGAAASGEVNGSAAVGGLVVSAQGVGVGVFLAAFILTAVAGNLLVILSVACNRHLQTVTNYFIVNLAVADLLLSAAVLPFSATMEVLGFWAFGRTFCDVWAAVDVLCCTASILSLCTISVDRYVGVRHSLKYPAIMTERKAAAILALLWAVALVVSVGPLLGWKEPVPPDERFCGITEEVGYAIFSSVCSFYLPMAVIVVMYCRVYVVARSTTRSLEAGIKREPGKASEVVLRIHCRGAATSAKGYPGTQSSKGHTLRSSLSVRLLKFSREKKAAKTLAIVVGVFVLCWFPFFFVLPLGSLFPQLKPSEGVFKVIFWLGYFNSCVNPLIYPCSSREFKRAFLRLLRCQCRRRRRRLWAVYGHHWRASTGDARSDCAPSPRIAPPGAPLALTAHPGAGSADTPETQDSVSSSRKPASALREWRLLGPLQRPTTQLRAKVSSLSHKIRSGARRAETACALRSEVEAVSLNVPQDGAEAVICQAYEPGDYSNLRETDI
T1 sequence (P43140 whole entry): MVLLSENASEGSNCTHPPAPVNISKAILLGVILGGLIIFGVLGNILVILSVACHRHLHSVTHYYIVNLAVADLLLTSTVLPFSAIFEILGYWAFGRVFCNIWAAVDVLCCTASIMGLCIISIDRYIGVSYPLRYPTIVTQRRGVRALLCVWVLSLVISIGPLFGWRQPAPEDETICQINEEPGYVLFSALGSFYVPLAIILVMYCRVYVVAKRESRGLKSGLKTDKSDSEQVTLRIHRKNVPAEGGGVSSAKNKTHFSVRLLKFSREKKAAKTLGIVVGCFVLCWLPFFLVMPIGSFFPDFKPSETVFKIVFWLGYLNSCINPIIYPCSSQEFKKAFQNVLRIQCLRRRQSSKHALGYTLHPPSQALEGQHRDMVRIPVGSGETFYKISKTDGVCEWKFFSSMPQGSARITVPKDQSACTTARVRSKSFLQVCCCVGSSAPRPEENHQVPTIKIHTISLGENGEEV
How it was run: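 Rat cortical homogenates labelled with [3H]prazosin (0.2 nM), incubated 30 min at 25 °C. Stopped with cold 50 mM Tris pH 7.4, then rapid filtration. Triplicate, at least eight concentrations. Nonlinear regression gave IC50, converted to apparent Ki by Cheng-Prusoff. Means of at least two experiments ± SEM; values without SEM are single determinations.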

[2] = molecular target: D(2) dopamine receptor (Rattus norvegicus) (UniProt P61169); assay: Ratio of Dopamine D2 receptor (low)and Dopamine D2 receptor (high)
How it was run: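 Ratio Ki(low)/Ki(high). Ki(low) comes from displacement of 1 nM [3H]spiperone in striatal membranes with 1 mM GppNHp and NaCl, 37 °C for 5 min. […] Both Ki values derived by Cheng-Prusoff from nine concentrations in triplicate; the ratio serves as an estimate of intrinsic activity.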

[3] = molecular target: T2, 5-hydroxytryptamine receptor 1A (Rattus norvegicus, UniProt P19327); assay: In vitro binding affinity towards 5-hydroxytryptamine 1A receptor by the displacement of [3H]8-OH-DPAT radioligand in rat hippocampal homogenates; type: tissue-based, Hippocampus
T2 sequence (P19327 whole entry): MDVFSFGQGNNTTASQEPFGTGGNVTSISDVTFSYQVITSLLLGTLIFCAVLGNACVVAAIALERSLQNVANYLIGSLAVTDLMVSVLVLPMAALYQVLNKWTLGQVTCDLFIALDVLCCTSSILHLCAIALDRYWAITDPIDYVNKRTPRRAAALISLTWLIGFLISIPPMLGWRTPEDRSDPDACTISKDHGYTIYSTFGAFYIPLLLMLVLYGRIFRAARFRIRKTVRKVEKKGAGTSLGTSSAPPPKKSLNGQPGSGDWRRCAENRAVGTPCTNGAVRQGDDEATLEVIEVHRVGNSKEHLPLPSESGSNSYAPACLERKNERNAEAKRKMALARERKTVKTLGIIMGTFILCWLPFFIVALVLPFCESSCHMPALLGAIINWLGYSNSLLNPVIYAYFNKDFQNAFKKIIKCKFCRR

D(2) dopamine receptor [4] = molecular target: T3, D(2) dopamine receptor (Rattus norvegicus, UniProt P61169); assay: In vitro low binding affinity towards Dopamine receptor D2 by the displacement of [3H]spiperone radioligand in rat striatal membranes; type: cell membranes, Membrane
D(2) dopamine receptor [5] = molecular target: T3, D(2) dopamine receptor; assay: In vitro high binding affinity towards Dopamine receptor D2 by the displacement of [3H]quinpirole radioligand in rat striatal membranes; type: cell membranes, Membrane
[6] = molecular target: T1, Adrenergic receptor alpha-1; assay: In vitro binding affinity towards Alpha-1 adrenergic receptor by the displacement of [3H]prazosin radioligand in rat cortical homogenates

D(2) dopamine receptor (Rattus norvegicus), sequence (P61169 whole entry): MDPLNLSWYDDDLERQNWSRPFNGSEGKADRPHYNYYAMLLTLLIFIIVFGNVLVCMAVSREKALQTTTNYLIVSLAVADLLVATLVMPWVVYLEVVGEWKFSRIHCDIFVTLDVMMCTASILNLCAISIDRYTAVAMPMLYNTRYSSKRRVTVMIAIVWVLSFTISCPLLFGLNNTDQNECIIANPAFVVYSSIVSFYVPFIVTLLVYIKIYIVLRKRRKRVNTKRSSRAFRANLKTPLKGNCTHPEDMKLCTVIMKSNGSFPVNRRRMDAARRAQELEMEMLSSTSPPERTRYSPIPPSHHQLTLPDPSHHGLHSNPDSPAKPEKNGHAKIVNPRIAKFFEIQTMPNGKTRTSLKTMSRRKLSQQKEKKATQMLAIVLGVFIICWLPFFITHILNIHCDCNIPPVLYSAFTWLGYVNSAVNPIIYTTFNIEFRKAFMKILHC
T3 sequence (P61169 whole entry): as above

| Ki [1] [µM] | Ratio [2] | Ki [3] [µM] | Ki (D(2) dopamine receptor [4]) [µM] | Ki (D(2) dopamine receptor [5]) [µM] | Ki [6] [µM] | SMILES |
| --- | --- | --- | --- | --- | --- | --- |
| 0.025 | 76 | 0.025 | 0.916 | 0.0121 | – | NCCOc1ccc(F)c2c1CC(=O)N2 |
| 0.066 | 3 | 0.219 | 0.0199 | 0.007 | – | Clc1ccc(OCCNCc2ccccc2)c2c(Cl)c[nH]c12 |
| 0.268 | 3 | 0.038 | 0.0467 | 0.0174 | – | O=C1Cc2c(OCCNCc3ccc(-c4ccccc4)cc3)ccc(Cl)c2N1 |
| – | – | 0.306 | 0.0114 | 0.00021 | 1.448 | O=C1Cc2c(cccc2OCCNCc2ccccc2)N1 |
| 0.0115 | 3 | 0.0004 | 0.0144 | 0.0053 | – | c1ccc(CCCCNCCOc2cccc3[nH]ccc23)cc1 |
| – | – | 0.0004 | 0.0359 | 0.0019 | 0.024 | c1ccc(CNC[C@H]2CCc3ccc4[nH]ccc4c3O2)cc1 |
| 0.013 | 9 | 0.0019 | 0.00206 | 0.00023 | – | O=C1Cc2c(cccc2OCCNCCCCc2ccccc2)N1 |
| 0.229 | 1 | 0.685 | 0.0595 | 0.05 | – | Fc1ccc(CNCCOc2ccc(Cl)c3[nH]cc(Cl)c23)cc1 |
| – | – | 0.024 | 0.0178 | 0.00084 | 0.039 | O=C1Cc2c(OCCNCc3ccsc3)ccc(F)c2N1 |
| 0.1385 | 2 | 0.193 | 0.0144 | 0.0074 | – | Clc1ccc(OCCNCc2ccccc2)c2cc[nH]c12 |
| 0.431 | 11 | 6.56 | 0.0138 | 0.0013 | – | O=C1Cc2c(OCCNCc3ccc(F)cc3)ccc(Cl)c2N1 |
| 0.334 | 9 | 1.17 | 0.0055 | 0.00064 | – | Cc1ccc(CNCCOc2ccc(Cl)c3c2CC(=O)N3)cc1 |
| 1.057 | 74 | 0.276 | 0.147 | 0.002 | – | CNCCOc1cccc2c1CC(=O)N2 |
| – | – | 0.025 | 0.00502 | 0.00086 | 0.128 | O=C1Cc2c(OCCN3CCc4ccccc4C3)ccc(F)c2N1 |
| 0.165 | 42 | 0.0085 | 0.0059 | 0.00014 | – | O=C1Cc2c(ccc3c2O[C@@H](CNCc2ccccc2)CC3)N1 |
| 0.458 | 0.4 | – | 0.0298 | 0.0771 | – | Clc1ccc(CNCCOc2ccc(Cl)c3[nH]cc(Cl)c23)cc1 |
| 0.041 | 9 | 0.008 | 0.0234 | 0.0026 | – | CN(CCOc1ccc(Cl)c2c1CC(=O)N2)Cc1ccccc1 |
| 0.026 | 20 | 0.012 | 0.00303 | 0.00015 | – | O=C1Cc2c(OCCNCCCc3c[nH]c4ccccc34)ccc(F)c2N1 |
| – | – | 0.34 | 0.0274 | 0.0048 | 0.22 | O=C1Cc2c(OCCNCc3ccc(-c4ccccc4)cc3)ccc(F)c2N1 |
| 0.0975 | – | 0.051 | – | – | – | O=C(c1c[nH]c2c(Cl)ccc(OCCNCc3ccccc3)c12)C(F)(F)F |

| Ki [1] [µM] | Ratio [2] | Ki [3] [µM] | Ki (D(2) dopamine receptor [4]) [µM] | Ki (D(2) dopamine receptor [5]) [µM] | Ki [6] [µM] | SMILES |
| --- | --- | --- | --- | --- | --- | --- |
| – | – | 0.041 | 0.00285 | 0.00044 | 0.085 | O=C1Cc2c(OCCN3Cc4ccccc4C3)ccc(Cl)c2N1 |
| – | – | 0.535 | 0.0053 | 0.00063 | 0.052 | O=C1Cc2c(OCCNCc3ccccc3)ccc(F)c2N1 |
| 0.35 | 7 | 2.66 | 0.0028 | 0.00041 | – | O=C1Cc2c(OCCNCc3ccccc3)ccc(Cl)c2N1 |
| 0.0095 | 8 | 0.253 | 0.0241 | 0.0031 | – | CN(CCCC(=O)c1ccc(F)cc1)CCOc1cccc2c1CC(=O)N2 |
| 0.011 | 17 | – | 0.0146 | 0.00084 | – | CCCCNCCOc1ccc(Cl)c2c1CC(=O)N2 |
| 0.143 | 8 | 0.017 | 0.00427 | 0.00055 | – | O=C1Cc2c(OCCN3CCc4ccccc4C3)ccc(Cl)c2N1 |
| – | – | 6.26 | 0.0496 | 0.00076 | 4.829 | CN(CCOc1cccc2c1CC(=O)N2)Cc1ccccc1 |
| 0.154 | 14 | 0.121 | 0.009 | 0.00063 | – | O=C1Cc2c(OCCNCc3ccc4ccccc4c3)ccc(F)c2N1 |
| 5.291 | 32 | 1.78 | 0.115 | – | – | Oc1cccc(OCCNCc2ccccc2)c1 |
| – | – | – | 0.13 | 0.0067 | – | Oc1ccc2c(c1)O[C@@H](CNCc1ccccc1)CN2 |
| – | 3 | – | 0.0384 | 0.0123 | – | Clc1ccc(OCCNCc2cccs2)c2c(Cl)c[nH]c12 |
| – | – | 1.89 | 0.0041 | 0.0014 | 0.134 | O=C1Cc2c(OCCNCc3ccc(Cl)cc3)ccc(Cl)c2N1 |
| – | – | 0.664 | 0.268 | 0.00693 | 11.081 | NCCOc1cccc2c1CC(=O)N2 |
| – | – | 0.017 | 0.0056 | 0.00065 | 0.38 | O=C1Cc2c(OCCNCC3CCCCC3)ccc(F)c2N1 |
| – | – | 0.059 | – | – | 0.005 | O=C1Cc2c(OCCNCc3cccs3)ccc(Cl)c2N1 |
| – | – | 0.625 | – | – | 2.899 | O=C1Cc2c(OCCNCc3cccc(-c4ccccc4)c3)ccc(F)c2N1 |
| 0.268 | 7 | 0.013 | 0.016 | 0.00208 | – | O=C1Cc2c(OCCN3Cc4ccccc4C3)ccc(F)c2N1 |
| – | – | 0.083 | 0.00332 | 0.00024 | 0.014 | O=C1Cc2c(OCCNCc3ccsc3)ccc(Cl)c2N1 |
| – | – | 0.039 | 0.0218 | 0.00066 | 0.032 | O=C1Cc2c(OCCNCc3cccs3)ccc(F)c2N1 |
